Sampled rows, rich in hits. Any-hit rate of the full collection: about 4.1%.
Apaf1 inhib = inhibitors of human Apaf-1 apoptosome, primary screen, biochemical, DEVD-Rh110 fluorescence, uHTS; AID 489030, 2010; Apoptotic protease-activating factor 1 (Homo sapiens), O14727; hit rate 0.71% among 330,000; reconstituted apoptosome caspase-3 activity; inhibition, % at 20 µM; active = inhibition of at least 40% at 20 µM
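detection = Rh110 fluorescence intensity | test system = biochemical Apaf-1 apoptosome reconstitution | also added = cytochrome c and DEVD-Rh110 substrate | schedule = 30 min plus 50 min, RT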
CHOP UPR activ = activators of apoptotic CHOP UPR arm, primary screen, cell-based, CHO-CHOP luciferase reporter, luminescence, uHTS | UPR activation; percent of tunicamycin response over DMSO baseline | activation, % at 10 µM | hit rate 0.34% among 330,000;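 active = at 10 µM dose, activation of 40% or more, normalized to positive control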
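Test system: CHO CHOP reporter cells. Input: 500 CHO-CHOP cells per well. Medium: F12 with 10% FBS. Technique: luciferase luminescence. Measure: percent activation relative to tunicamycin control. Dosing: 10 µM compound, 0.5% DMSO. Timing: 16-18 h cell attachment, then 6 h compound exposure, 37 °C.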
XBP1 UPR activ = activators of adaptive XBP1 UPR arm, primary screen, cell-based, CHO-XBP1 luciferase reporter, luminescence, uHTS; IRE1-XBP1 UPR activation; percent of tunicamycin response, DMSO as zero; activation, % at 20 µM; hit rate 0.33% among 330,000; AID 463104, 2010;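 active = versus positive control, 20 µM dose yields 30% or more activation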
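incubation = overnight seeding at 37 °C, 6 h compound treatment at 37 °C | assay system = CHO-XBP1 cells stably carrying IRE1-XBP1-driven luciferase reporter | input = 1000 cells per well | detection = luciferase luminescence | dosing = single point, 20 µM final compound, 1% DMSO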
UBC13 polyUb = UBC13 polyubiquitin chain formation inhibitors, primary screen, biochemical, TR-FRET, uHTS; hit rate 0.47% among 330,000; inhibition, % at 20 µM; Ubiquitin-conjugating enzyme E2 N (Homo sapiens), P61088; in the data active = inhibition above about 45%, passing the limit was not always enough
Target sequence (P61088 whole entry, looked up): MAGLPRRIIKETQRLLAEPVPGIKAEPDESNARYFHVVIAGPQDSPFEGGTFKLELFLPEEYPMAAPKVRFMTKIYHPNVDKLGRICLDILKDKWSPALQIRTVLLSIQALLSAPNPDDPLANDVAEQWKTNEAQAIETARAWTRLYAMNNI
Mdm2 MdmX PPI = inhibitors of human Mdm2-MdmX association, primary screen, cell-based, luminescence, split luciferase, SaOS-2, uHTS. inhibition, % at 8 µM. SaOS-2 split-luciferase Mdm2/MdmX complementation. hit rate 3% among 330,000. AID 485346, 2010. Protein Mdm4 (Homo sapiens) + E3 ubiquitin-protein ligase Mdm2 (Homo sapiens), …;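 active = inhibition of at least 50% at 8 µM in the primary screen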
Mdm2-MdmX conf = Mdm2-MdmX complex disruptors, retested hits, confirmation, luminescence, single concentration; shares compounds with Mdm2 MdmX PPI; Mdm2-MdmX binding, luminescent assay; inhibition, % at 8 µM; hit rate 55% among 10,000; AID 489028, 2010; in the data active = inhibition above about 40%
Full FLuc ctr = full-length luciferase signal inhibition, confirmation, counter-screen for Mdm2/MdmX interaction inhibitor project, cell-based, single concentration, SaOS-2. shares compounds with Mdm2 MdmX PPI. SaOS-2 full-length luciferase counterscreen, luminescence. inhibition, % at 8 µM. hit rate 77% among 6,200. AID 504607, 2011;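 active = mean inhibition at 8 µM reaching about 37%, which flags the compound as non-specific, limit read from the data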;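 note: p53-null SaOS-2 cells with luciferase driven by a doxycycline-inducible promoter; compound on cells about two nights before reading with doxycycline added after day one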
Of the large screens only hits and unclear results are named; the others gave an inactive call (follow-up assays come after a bar, where shown).

Cn1c(=O)c2c(nc(NCCCN3CCOCC3)n2Cc2ccc(Cl)cc2)n(C)c1=O	none
Nc1c(CO)nnn1-c1ccccc1	none
C[C@H]1CN([C@@H](C)CO)C(=O)c2cccc(NC(=O)Nc3ccc(C(F)(F)F)cc3)c2O[C@@H]1CN(C)S(=O)(=O)c1ccc(Cl)cc1	Mdm2 MdmX PPI 57.7 | Mdm2-MdmX conf inactive
COc1ccc(-c2nc3ccc(N4CCCC4)cc3c(=O)[nH]2)cc1OC	Mdm2 MdmX PPI 52 | Mdm2-MdmX conf 57 | Full FLuc ctr 56
CCOC(=O)c1sc(NC(=O)c2cc(-c3ccccc3)nc3ccccc23)c(C#N)c1C	Mdm2 MdmX PPI 94 | Mdm2-MdmX conf 91 | Full FLuc ctr 47
CCN(CC)C(=O)[C@H]1CC(CC(=O)NCC23CC4CC(CC(C4)C2)C3)C(=O)N2CCc3c([nH]c4ccc(OC)cc34)[C@]12C (some centres not stated)	Mdm2 MdmX PPI 64 (no result: UBC13 polyUb) | Mdm2-MdmX conf inactive
C=CCn1c(SCC(=O)c2[nH]c(C)c(C(=O)OCC)c2C)nc2scc(-c3ccccc3)c2c1=O	Mdm2 MdmX PPI 95.2 | Mdm2-MdmX conf 60.0 | Full FLuc ctr 46.3
C=CCn1c(N)cc(=O)nc1SCC(=O)N1CCN(c2ccc(F)cc2)CC1	none
CCOC(=O)c1ccc(NC(=S)N(CCN(C)C)Cc2cccs2)cc1	Mdm2 MdmX PPI 75.8 | Mdm2-MdmX conf 46.3 | Full FLuc ctr 60.6
CCc1nn(C(C)C(=O)NC(C)CCc2ccco2)c(=O)c2cc3occc3n12 (configuration not stated)	none
COc1cccc2c1OC1(C)CC2N(C(=O)c2ccco2)C(=S)N1c1ccc(F)cc1 (configuration not stated)	Mdm2 MdmX PPI 65.2 | Mdm2-MdmX conf 53.1 | Full FLuc ctr 70.3
CC(=O)c1ccc(NC(=O)Nc2ccc([N+](=O)[O-])cc2)cc1	none
COc1ccc(-c2c(-c3cc(OC)c(OC)c(OC)c3)noc2C)cn1	Mdm2 MdmX PPI 54 | Mdm2-MdmX conf 55 | Full FLuc ctr 74
O=C(Cc1ccc(-c2ccccc2)cc1)Nc1ncccc1O	none
CCn1c2ccccc2c2cc(NC(=O)CSc3nnc(-c4cccc(Cl)c4)o3)ccc21	Mdm2 MdmX PPI 52.4 | Mdm2-MdmX conf inactive
CCOc1cc(C(=S)N2CCCC2)ccc1OCC(=O)Nc1c(C)cc(C)cc1C	none
CCN(CC(=O)Nc1c(F)cccc1F)C(=O)c1ccc(N2CCCC2=O)cc1	none
COc1cccc(C(=O)COC(=O)C(C)N2C(=O)C3C4C=CC(C4)C3C2=O)c1 (configuration not stated)	none
COc1ccc(NC(=O)CC2C(=O)N(Cc3ccccc3)C(=S)N2CCN2CCOCC2)cc1 (configuration not stated)	none
Cc1cc(Nc2nc3ccccc3nc2Cl)n(-c2ccccc2)n1	Mdm2 MdmX PPI 64 | Mdm2-MdmX conf 59 | Full FLuc ctr 41
COCCCNC(=O)Cn1cc(/C=C(\C#N)C(=O)NC2CC2)c2ccccc21	none
COc1ccc(NS(=O)(=O)c2ccc(/C=C/C(=O)O)cc2)cc1S(=O)(=O)N1CCOCC1	none
Cc1ccc(NC(=O)Nc2nnc(Cc3ccc(F)cc3)s2)cc1	Mdm2 MdmX PPI 55 | Mdm2-MdmX conf inactive
CO/N=C/C(=N\Nc1ccc(OC)cc1)C(=O)c1ccc(OC)cc1	Mdm2 MdmX PPI 55.4 | Mdm2-MdmX conf 52.1 | Full FLuc ctr 100.4
COc1ccc(S(=O)(=O)Nc2ccc(Nc3ccccc3)cc2)cc1	none
Cc1ccc(NC(=O)c2ccc([N+](=O)[O-])s2)cc1S(=O)(=O)N1CCOCC1	Mdm2 MdmX PPI 65 | Mdm2-MdmX conf inactive
CCn1nnc2cc(C(=O)Nc3cc(Cl)ccc3C)ccc21	none
COc1ccc(F)cc1S(=O)(=O)Nc1ccc(C)cc1	none
CCOC(=O)N1CCN(S(=O)(=O)c2ccc(C(=O)Nc3sc4c(c3C(N)=O)CCN(CC)C4)cc2)CC1	Mdm2 MdmX PPI 79.4 | Mdm2-MdmX conf inactive
Cc1cc(NCCCn2ccnc2)n2ncc(-c3ccc(Cl)cc3)c2n1	Mdm2 MdmX PPI 60.2 | Mdm2-MdmX conf 85.5 | Full FLuc ctr 52.1
Cc1cccc(OCC(=O)Nc2ccccc2N2CCCC2)c1C	none
COc1ccc(/C=N/NC(N)=S)cc1OC(=O)c1cccc2ccccc12	Mdm2 MdmX PPI 60.7 | Mdm2-MdmX conf inactive
COc1ccc([C@@]2(C(C)C)ON(c3ccccc3C(F)(F)F)C2=O)cc1	Mdm2 MdmX PPI 80 | Mdm2-MdmX conf 56 | Full FLuc ctr 45
COc1ccc(CC(=O)NCc2ccccc2)cc1S(=O)(=O)N1CCOCC1	none
CCCCCCC(=O)N1C/C=C\C(c2ccc(OC)cc2)N(Cc2ccc(F)cc2)C(=O)[C@H]1Cc1ccccc1 (some centres not stated)	Mdm2 MdmX PPI 72 | Mdm2-MdmX conf inactive | Full FLuc ctr 62
Cc1ccc(/C=C/C(O)=C2/C(=O)N(C)C3(C)CC2c2ccccc2O3)cc1 (configuration not stated)	Mdm2 MdmX PPI 83 | Mdm2-MdmX conf 42 | Full FLuc ctr inactive
COc1cccc(C(=O)/C=C/c2ccc(OCC#N)c(OC)c2)c1	Mdm2 MdmX PPI 96.4 | Mdm2-MdmX conf 42.6 | Full FLuc ctr 42.5
NC(=O)C1CC(=O)N(c2ccc(OCC(=O)Nc3ccc(F)cc3)cc2)C1 (configuration not stated)	none
Cc1ccc(F)cc1NC(=O)CSc1nc(Nc2ccccc2)nc(N2CCOCC2)n1	Mdm2 MdmX PPI 74 | Mdm2-MdmX conf inactive
Cn1c(=O)[nH]c(=O)c2c1nc(CN1CCN(c3cccc(Cl)c3)CC1)n2CCN1CCOCC1	none
O=P(O)(O)c1cc(-c2ccccc2)oc1-c1ccccc1	none
C=C(C)COc1ccc(-c2n[nH]c(C)c2-c2ccc(OC)c(OC)c2)c(O)c1	Mdm2 MdmX PPI 71 | Mdm2-MdmX conf 54 | Full FLuc ctr 63
C#CC(=O)N(c1cc(OC)ccc1OC)C(C(=O)NC1CCCC1)c1cccs1 (configuration not stated)	Mdm2 MdmX PPI 100.3 | Mdm2-MdmX conf 100.1 | Full FLuc ctr 52.1
O=C(COC(=O)c1ccc(F)c([N+](=O)[O-])c1)NC(=O)NCc1ccccc1	Mdm2 MdmX PPI 73 | Mdm2-MdmX conf inactive
O=C(COc1cccc(C(F)(F)F)c1)NNC(=O)c1ccc(=O)[nH]c1	none

From PubChem
